Assay results pooled from the literature.
Compare with care: the assays were run in different laboratories. In brackets after ≈: the same amount, converted by molar mass.
Organism: Nakaseomyces glabratus

SMILES	test	test system	conditions	endpoint	value
CCCCCCCCCCCCCN1CCN(CC(O)(Cn2cncn2)c2ccc(F)cc2F)CC1 (stereo not shown)	microbial growth, broth dilution	ATCC2001	48 h	MIC	0.975 µg/mL (≈ 1.93 µM)
CCCCCCOc1c(OC)cc(NC(C)CCCN)c2nc(C(C)(C)C)ccc12 (stereo not shown)	microbial growth	ATCC90030	–	IC50	11.5 µg/mL (≈ 27.6 µM)
O=C(O)c1nc2ccccc2c(=O)n1Cc1cn(-c2ccc([N+](=O)[O-])cc2)nn1	microbial growth, broth dilution	ATCC90030	24 h	IC50	432 µg/mL (≈ 1100 µM)
CCCCCCCCOc1c(OC)cc(NC(C)CCCNC(=O)C2CCCN2)c2nc(C(C)(C)C)ccc12 (stereo not shown)	microbial killing	ATCC90030	–	MFC	20 µg/mL
CCCCCCCCCCN1CCN(CC(O)(Cn2cncn2)c2ccc(Cl)cc2Cl)CC1 (stereo not shown)	microbial growth, broth dilution	ATCC2001	48 h	MIC	0.975 µg/mL (≈ 1.96 µM)
CCOC(=O)c1nc2ccccc2c(=O)n1Cc1cn(-c2ccc(Cl)cc2)nn1	microbial growth, broth dilution	ATCC90030	24 h	IC50	195 µg/mL (≈ 476 µM)
CCCCCCCCCN1CCN(CC(O)(Cn2cncn2)c2ccc(F)cc2F)CC1 (stereo not shown)	microbial growth, broth dilution	ATCC2001	48 h	MIC	3.9 µg/mL (≈ 8.67 µM)
O=C(O)c1nc2ccccc2c(=O)n1Cc1cn(-c2ccccc2[N+](=O)[O-])nn1	microbial growth, broth dilution	ATCC90030	24 h	IC50	487 µg/mL (≈ 1240 µM)
CCCCCCCCCCCCCCN1CCOCC1	microbial growth, broth dilution	ATCC2001	48 h	MIC	> 31.3 µg/mL
CCOC(=O)c1nc2ccccc2c(=O)n1Cc1cn(-c2ccccc2)nn1	microbial growth, broth dilution	ATCC90030	24 h	IC50	182 µg/mL (≈ 484 µM)
CCCCCCCCOc1c(OC)cc(NC(C)CCCN)c2nc(C(C)(C)C)ccc12 (stereo not shown)	microbial killing	ATCC90030	–	MFC	10 µg/mL
C[C@@H]1[C@H](O)[C@@H](C)/C=C/C=C/C=C/C=C/C=C/C=C/C=C/[C@H](O[C@@H]2O[C@H](C)[C@@H](O)[C@H](N)[C@@H]2O)C[C@@H]2O[C@](O)(C[C@@H](O)C[C@@H](O)[C@H](O)CC[C@@H](O)C[C@@H](O)CC(=O)O[C@H]1C)C[C@H](O)[C@H]2C(=O)O	microbial killing	ATCC90030	–	MFC	1.35 µM
O=C(O)c1nc2ccccc2c(=O)n1Cc1cn(-c2cccc([N+](=O)[O-])c2)nn1	microbial growth, broth dilution	ATCC90030	24 h	IC50	487 µg/mL (≈ 1240 µM)
CCCCCCOc1c(OC)cc(NC(C)CCCNC(=O)C(N)Cc2cnc[nH]2)c2nc(C(C)(C)C)ccc12 (stereo not shown)	microbial growth, broth dilution	ATCC90030	–	MIC	20 µg/mL (≈ 36.2 µM)
O=C(O)c1nc2ccccc2c(=O)n1Cc1cn(-c2cccc(F)c2)nn1	microbial growth, broth dilution	ATCC90030	24 h	IC50	262 µg/mL (≈ 717 µM)
CCCCCCCOc1c(OC)cc(NC(C)CCCN)c2nc(C(C)(C)C)cc(C)c12 (stereo not shown)	microbial growth	ATCC90030	–	IC50	4.3 µg/mL (≈ 9.69 µM)
COc1cc(C(C)(C)C#Cc2c(C)nc(N)nc2N)cc(OC)c1OC	microbial growth, resazurin	–	–	MIC	178 µg/mL (≈ 499 µM)
C[C@@H]1[C@H](O)[C@@H](C)/C=C/C=C/C=C/C=C/C=C/C=C/C=C/[C@H](O[C@@H]2O[C@H](C)[C@@H](O)[C@H](N)[C@@H]2O)C[C@@H]2O[C@](O)(C[C@@H](O)C[C@@H](O)[C@H](O)CC[C@@H](O)C[C@@H](O)CC(=O)O[C@H]1C)C[C@H](O)[C@H]2C(=O)O	microbial growth	ATCC90030	–	IC50	0.31 µg/mL (≈ 0.335 µM)
CCCCCCCCCCCN1CCN(CC(O)(Cn2cncn2)c2ccc(F)cc2F)CC1 (stereo not shown)	microbial growth, broth dilution	ATCC2001	48 h	MIC	3.9 µg/mL (≈ 8.17 µM)
